Assay results taken from ChEMBL document CHEMBL4610117 (J Med Chem, 2020).
The source made the active and inactive calls. The rule behind the calls is not given here.

Columns and labels:
[1] = biological target: T1, Serine/threonine-protein kinase ATR (Homo sapiens, UniProt Q13535); test: Inhibition of 5'-TAMRA-labeled tracer 3',6'-bis(dimethylamino)-N-(4-{[2(1H-indol-4-yl)-6-(morpholin-4-yl)-pyrimidin-4-yl]amino}butyl)-3-oxo-3H-spiro[2-benzofuran-1,9'-xanthene]-5-carboxamide binding to recombinant human full-length N-terminal Flag-tagged ATR expressed in HEK293-6E cells co-expressing human full-length STREP-tagged ATRIP preincubated for 10 mins followed by tracer addition and measured after 30 mins by TR-FRET assay; format: cell-based
T1 sequence (Q13535 whole entry): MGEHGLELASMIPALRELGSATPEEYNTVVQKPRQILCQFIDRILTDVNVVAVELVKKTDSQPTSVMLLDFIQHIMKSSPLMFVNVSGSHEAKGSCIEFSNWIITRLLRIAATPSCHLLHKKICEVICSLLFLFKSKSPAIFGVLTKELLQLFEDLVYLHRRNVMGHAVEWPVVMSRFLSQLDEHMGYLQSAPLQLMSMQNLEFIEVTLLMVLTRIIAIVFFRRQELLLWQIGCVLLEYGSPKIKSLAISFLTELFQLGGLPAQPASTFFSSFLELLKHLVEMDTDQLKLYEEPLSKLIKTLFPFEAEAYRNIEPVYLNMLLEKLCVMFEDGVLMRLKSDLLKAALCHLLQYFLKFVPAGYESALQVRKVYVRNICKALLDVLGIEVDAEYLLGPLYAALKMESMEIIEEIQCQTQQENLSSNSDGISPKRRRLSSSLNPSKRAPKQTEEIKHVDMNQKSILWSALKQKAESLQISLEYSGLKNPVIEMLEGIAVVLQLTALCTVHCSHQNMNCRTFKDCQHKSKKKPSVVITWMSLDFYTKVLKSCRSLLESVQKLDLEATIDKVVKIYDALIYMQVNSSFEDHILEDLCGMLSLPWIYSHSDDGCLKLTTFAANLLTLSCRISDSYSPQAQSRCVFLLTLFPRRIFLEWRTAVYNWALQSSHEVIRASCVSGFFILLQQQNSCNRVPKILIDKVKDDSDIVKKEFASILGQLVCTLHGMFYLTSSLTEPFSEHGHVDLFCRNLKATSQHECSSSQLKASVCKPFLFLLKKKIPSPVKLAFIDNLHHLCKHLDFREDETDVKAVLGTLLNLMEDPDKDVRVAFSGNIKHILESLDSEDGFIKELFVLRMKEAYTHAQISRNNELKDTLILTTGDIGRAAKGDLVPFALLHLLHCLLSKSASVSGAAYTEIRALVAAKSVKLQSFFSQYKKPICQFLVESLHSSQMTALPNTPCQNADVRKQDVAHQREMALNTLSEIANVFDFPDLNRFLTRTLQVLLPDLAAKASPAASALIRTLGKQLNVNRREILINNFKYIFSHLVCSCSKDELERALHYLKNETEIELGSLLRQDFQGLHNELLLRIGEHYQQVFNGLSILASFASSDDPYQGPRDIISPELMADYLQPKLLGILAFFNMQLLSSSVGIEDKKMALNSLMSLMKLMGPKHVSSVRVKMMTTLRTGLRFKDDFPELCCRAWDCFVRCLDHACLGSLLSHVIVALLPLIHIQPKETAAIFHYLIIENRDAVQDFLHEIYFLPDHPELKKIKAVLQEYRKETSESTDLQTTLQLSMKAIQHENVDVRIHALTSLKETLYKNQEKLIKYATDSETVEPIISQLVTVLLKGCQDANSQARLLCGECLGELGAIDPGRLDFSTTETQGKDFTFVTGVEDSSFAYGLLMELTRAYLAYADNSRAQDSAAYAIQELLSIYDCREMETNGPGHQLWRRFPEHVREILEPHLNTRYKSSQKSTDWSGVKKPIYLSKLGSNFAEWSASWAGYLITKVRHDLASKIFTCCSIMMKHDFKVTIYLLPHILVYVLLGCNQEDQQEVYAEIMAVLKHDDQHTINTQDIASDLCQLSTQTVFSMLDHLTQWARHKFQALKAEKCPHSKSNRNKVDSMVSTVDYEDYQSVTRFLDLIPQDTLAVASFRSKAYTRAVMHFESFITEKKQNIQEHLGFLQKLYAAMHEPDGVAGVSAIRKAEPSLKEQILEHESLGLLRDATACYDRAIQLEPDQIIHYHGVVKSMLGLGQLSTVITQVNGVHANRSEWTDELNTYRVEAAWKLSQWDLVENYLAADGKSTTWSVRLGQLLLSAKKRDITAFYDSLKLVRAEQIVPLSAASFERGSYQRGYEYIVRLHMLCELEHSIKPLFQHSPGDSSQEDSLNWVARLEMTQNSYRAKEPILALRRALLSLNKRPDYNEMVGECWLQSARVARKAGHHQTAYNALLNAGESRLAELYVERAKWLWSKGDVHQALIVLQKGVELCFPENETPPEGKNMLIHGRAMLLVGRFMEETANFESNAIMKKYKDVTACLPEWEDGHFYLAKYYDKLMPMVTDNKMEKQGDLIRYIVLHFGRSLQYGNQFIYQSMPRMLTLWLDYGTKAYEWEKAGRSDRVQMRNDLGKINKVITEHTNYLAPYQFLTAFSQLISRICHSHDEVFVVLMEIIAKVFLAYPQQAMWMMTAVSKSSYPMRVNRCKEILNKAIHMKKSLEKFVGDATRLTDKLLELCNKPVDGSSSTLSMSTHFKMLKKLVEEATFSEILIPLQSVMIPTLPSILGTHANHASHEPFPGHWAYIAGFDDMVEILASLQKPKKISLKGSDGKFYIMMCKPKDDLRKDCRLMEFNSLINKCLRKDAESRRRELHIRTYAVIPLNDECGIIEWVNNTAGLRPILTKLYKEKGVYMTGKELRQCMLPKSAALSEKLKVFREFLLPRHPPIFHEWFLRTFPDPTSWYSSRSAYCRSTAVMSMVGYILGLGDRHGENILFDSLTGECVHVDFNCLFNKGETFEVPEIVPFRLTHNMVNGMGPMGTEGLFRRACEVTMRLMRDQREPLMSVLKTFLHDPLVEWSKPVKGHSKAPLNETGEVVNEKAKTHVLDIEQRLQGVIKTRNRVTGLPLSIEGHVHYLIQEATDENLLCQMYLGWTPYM

HT-29 [2] = test: Antiproliferative activity against human HT-29 cells assessed as reduction in cell viability measured after 4 days by crystal violet staining based assay; format: functional; settings: HT-29, 96 h
Outline: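 Cells plated at 2000 (HT-29) or 3000 (LoVo) per point in DMEM/Ham's F12 with 2 mM L-glutamine and 10% FCS. After 24 h adherence, compounds were added at 0.001–10 μM (0.1% DMSO final) and incubated continuously for 4 d at 37 °C. Cells were glutaraldehyde-fixed, stained with crystal violet and read at 595 nm.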

[3] = Selectivity ratio of IC50 for inhibition of PI3K/AKT/mTOR signaling pathway in human MCF7 cells to IC50 for inhibition of ATR in human HT-29 cells
[4] = biological target: T1, Serine/threonine-protein kinase ATR; test: Inhibition of ATR in human HT-29 cells assessed as reduction in histone H2AX phosphorylation measured after 30 mins by immunofluorescence cytometric assay; format: cell-based
Outline: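 HT-29 cells were seeded at 12000/point in DMEM/Ham's F12 with 2 mM L-glutamine and 10% FCS and grown 24 h at 37 °C. Compound (1 nM–10 μM final) was added with hydroxyurea (2.5 mM final) for 30 min at 37 °C.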

[5] = Volume of distribution at steady state in Wistar rat at 0.3 to 0.5 mg/kg, iv administered as bolus dose by LC-MS/MS analysis; format: ADME, organism-based; settings: in vivo, read-out: Vdss
[6] = Apparent half life in Wistar rat at 0.3 to 0.5 mg/kg, iv administered as bolus dose by LC-MS/MS analysis; format: ADME, organism-based; settings: in vivo, read-out: t1/2(app) (converted)
[7] = Lipophilicity, log D of the compound in pH 7.5 MeCN/H2O solution by reversed-phase HPLC analysis
[8] = Clearance in rat liver microsomes at 1 uM measured after 2 to 60 mins in presence of NADP by LC-MS/MS analysis; format: ADME, Microsome
[9] = Clearance in Han-Wistar rat hepatocytes at 1 uM measured after 2 to 90 mins by LC-MS/MS analysis; format: ADME, cell-based, Hepatocyte
[10] = Oral bioavailability in Wistar rat at 0.6 to 1 mg/kg by LC-MS/MS analysis; format: ADME, organism-based; settings: in vivo
[11] = Clearance in Wistar rat at 0.3 to 0.5 mg/kg, iv administered as bolus dose by LC-MS/MS analysis; format: ADME, organism-based; settings: in vivo
[12] = biological target: Voltage-gated inwardly rectifying potassium channel KCNH2 (Homo sapiens, UniProt Q12809); test: Inhibition of recombinant human ERG stably expressed in HEK293 cells at -80 mV by whole cell voltage clamp method
Chain of Voltage-gated inwardly rectifying potassium channel KCNH2 (Q12809 whole entry): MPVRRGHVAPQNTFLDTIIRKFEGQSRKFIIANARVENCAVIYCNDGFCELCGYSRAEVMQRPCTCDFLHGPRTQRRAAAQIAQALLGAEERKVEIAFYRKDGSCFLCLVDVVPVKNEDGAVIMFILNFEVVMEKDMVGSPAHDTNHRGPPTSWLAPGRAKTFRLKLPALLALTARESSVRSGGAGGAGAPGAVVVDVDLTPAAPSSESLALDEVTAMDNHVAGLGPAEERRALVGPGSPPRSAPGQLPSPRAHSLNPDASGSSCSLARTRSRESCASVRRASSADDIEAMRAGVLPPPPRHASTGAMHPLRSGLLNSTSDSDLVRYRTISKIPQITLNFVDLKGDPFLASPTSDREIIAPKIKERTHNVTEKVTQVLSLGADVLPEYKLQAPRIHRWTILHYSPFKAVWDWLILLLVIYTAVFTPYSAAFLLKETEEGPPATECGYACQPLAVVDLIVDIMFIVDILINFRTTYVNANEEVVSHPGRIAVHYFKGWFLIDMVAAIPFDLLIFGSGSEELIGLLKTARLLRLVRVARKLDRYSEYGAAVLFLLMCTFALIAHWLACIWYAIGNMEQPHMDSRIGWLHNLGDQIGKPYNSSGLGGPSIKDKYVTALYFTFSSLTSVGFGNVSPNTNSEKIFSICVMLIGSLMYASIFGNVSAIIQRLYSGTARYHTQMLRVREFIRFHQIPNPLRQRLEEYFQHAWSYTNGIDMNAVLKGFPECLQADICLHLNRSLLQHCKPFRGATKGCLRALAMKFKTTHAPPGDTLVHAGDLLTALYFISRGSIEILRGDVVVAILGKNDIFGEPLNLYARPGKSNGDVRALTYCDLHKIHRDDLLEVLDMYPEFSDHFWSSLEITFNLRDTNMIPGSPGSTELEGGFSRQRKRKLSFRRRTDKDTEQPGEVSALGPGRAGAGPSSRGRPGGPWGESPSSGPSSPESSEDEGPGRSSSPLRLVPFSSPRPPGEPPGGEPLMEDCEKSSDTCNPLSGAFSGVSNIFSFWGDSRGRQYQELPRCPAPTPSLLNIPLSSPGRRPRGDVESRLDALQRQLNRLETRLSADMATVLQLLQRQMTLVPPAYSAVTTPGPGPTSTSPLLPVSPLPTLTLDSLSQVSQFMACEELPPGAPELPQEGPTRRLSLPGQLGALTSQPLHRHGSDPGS

[13] = Apparent permeability across apical to basolateral side in human Caco2 cells at 2 uM measured after 2 hrs by LC-MS/MS analysis; settings: Caco-2
physchem = settings: pH 6.5
[14] = Efflux ratio of apparent permeability across basolateral to apical side over apical to basolateral side in human Caco2 cells at 2 uM; settings: Caco-2
HT-29 [15] = test: Antitumor activity against human HT-29 cells xenografted in po dosed mouse administered twice daily; format: functional, organism-based
LoVo = test: Antiproliferative activity against human LoVo cells assessed as reduction in cell viability measured after 4 days by crystal violet staining based assay; format: functional; settings: 96 h

| Compound | IC50 [1] [nM] | IC50 (HT-29 [2]) [nM] | IC50 [4] [nM] | also measured |
| --- | --- | --- | --- | --- |
| CNC(=O)c1nccc2c(OC(C)C)cc(N3CCOCC3)nc12 | > 20000 |  |  |  |
| Cc1cn[nH]c1-c1nccc2c(OC(C)C)cc(N3CCOCC3)nc12 | 5640 |  |  |  |
| CC(C)Oc1cc(N2CC(F)(F)OC(F)(F)C2)nc2c(-c3ccn[nH]3)nccc12 | > 20000 |  |  |  |
| C[C@@H]1COCCN1c1cc(C2(S(C)(=O)=O)CC2)c2ccnc(-c3ccn[nH]3)c2n1 | 15 | 268 | 86 | Ratio IC50 [3]: 71 |
| CC(C)Oc1cc(N2CCOCC2)nc2c(C3CCNC3)nccc12 (stereo not given) | > 20000 |  |  |  |
| CC(C)Oc1cc(N2CCOCC2)nc2c(-c3ccc[nH]3)nccc12 |  |  | > 3000 |  |
| CC(C)Oc1cc(N2CCO[C@@H](C)C2)nc2c(-c3ccn[nH]3)nccc12 | 1970 |  |  |  |
| Cc1nccn1-c1cc(N2CCOC[C@H]2C)nc2c(-c3ccn[nH]3)nccc12 | 25 | 192 | 76 | Ratio IC50 [3]: 263 |
| CC(C)Oc1cc(N2CCO[C@H](C)C2)nc2c(-c3ccn[nH]3)nccc12 | 1500 |  |  |  |
| CC(C)Oc1cc(N2CCOCC2)nc2c(-c3nnn[nH]3)nccc12 | > 20000 |  |  |  |
| CC(C)Oc1cc(N2CCOCC2)nc2c(-c3ccnn3C)nccc12 | 12500 |  |  |  |
| C[C@@H]1COCCN1c1cc(C(C)(O)C(C)(C)C)c2ccnc(-c3ccn[nH]3)c2n1 (stereo not given in full) |  | 93 |  |  |
| C[C@@H]1COCCN1c1cc(N2CCN(S(C)(=O)=O)CC2)c2ccnc(-c3ccn[nH]3)c2n1 | 5 | 233 | 59 | Ratio IC50 [3]: 44 |
| CC(C)Oc1cc(N2CCOCC2)nc2c(-c3cc4ccccc4[nH]3)nccc12 | > 20000 |  |  |  |
| CC(C)Oc1cc(N2CCOC[C@H]2C)nc2c(-c3ccn[nH]3)nccc12 |  | 929 | 154 | Ratio IC50 [3]: 25 |
| CC(C)Oc1cc(N2CCOCC2C(F)(F)F)nc2c(-c3ccn[nH]3)nccc12 (stereo not given) | 8610 |  |  |  |
| CC(C)Oc1cc(N2C[C@@H]3C[C@H]2CO3)nc2c(-c3ccn[nH]3)nccc12 | 922 |  |  |  |
| Cc1cc(-c2nccc3c(OC(C)C)cc(N4CCOCC4)nc23)n[nH]1 | 12700 |  |  |  |
| CC(C)Oc1cc(N2C3CCC2COC3)nc2c(-c3ccn[nH]3)nccc12 | 310 |  |  |  |
| CC(C)Oc1cc(N2CCOCC2)nc2c(-c3cn[nH]c3)nccc12 | 3690 |  |  |  |
| CCP(=O)(CC)c1cc(N2CCOC[C@H]2C)nc2c(-c3ccn[nH]3)nccc12 |  | 498 | 289 | Ratio IC50 [3]: 61 |
| CC(C)Oc1cc(N2CCOCC2(C)C)nc2c(-c3ccn[nH]3)nccc12 | > 20000 |  |  |  |
| CC(C)Oc1cc(N2CCOC3CC32)nc2c(-c3ccn[nH]3)nccc12 (stereo not given) | 1510 |  |  |  |

| Compound | IC50 [1] [nM] | IC50 (HT-29 [2]) [nM] | IC50 [4] [nM] | also measured |
| --- | --- | --- | --- | --- |
| CS(=O)(=O)c1ccc(-c2cc(N3CCOCC3)nc3c(-c4cc[nH]n4)nccc23)cc1 |  |  | 380 | Vd [5]: 2 L/kg; half-life [6]: 55.8 min; chromatographic logD [7]: 2.1; CLH [8]: 11.5 mL/min/kg; CLH [9]: 10.7 mL/min/kg; bioavailability [10]: 14%; clearance [11]: 25 mL/min/kg; IC50 [12]: 5800 nM; Papp A→B at 2 h, 2 µM [13]: 10.2 ×10⁻⁶ cm/s; solubility at 24 h (physchem): < 1 µg/mL; efflux ratio at 2 µM [14]: 2.1 |
| CC(C)Oc1cc(N2CCOCC2)nc2c(-c3cccc(=O)[nH]3)nccc12 | > 20000 |  |  |  |
| CC(C)Oc1cc(N2CCOCC2)nc2c(-c3ccn[nH]3)nccc12 |  |  | 424 | Ratio IC50 [3]: 5 |
| CC(C)Oc1cc(N2C[C@H]3COC[C@H]3C2)nc2c(-c3ccn[nH]3)nccc12 | 9440 |  |  |  |
| Cc1nc(S(C)(=N)=O)ccc1-c1cc(N2CCOC[C@H]2C)nc2c(-c3ccn[nH]3)nccc12 (stereo not given in full) | 10 | 323 | 266 | Ratio IC50 [3]: 16 |
| C[C@@H]1COCCN1c1cc(-c2cnc3n2CCC3)c2ccnc(-c3ccn[nH]3)c2n1 |  | 125 | 82 | Ratio IC50 [3]: 59 |
| CC(C)Oc1cc(N2CCOCC2)nc2c(-c3cccnc3)nccc12 | 18100 |  |  |  |
| CS(=O)(=O)c1ccc(-c2cc(N3CCOCC3)nc3c(-c4ccn[nH]4)nccc23)cc1 |  | 704 |  | Ratio IC50 [3]: 13; Activity (HT-29 [15]): Active; IC50 (LoVo): 315 nM |
| CC(C)Oc1cc(N2CCOCC2)nc2c(-c3ccc[nH]c3=O)nccc12 | > 20000 |  |  |  |
| C[C@@H]1COCCN1c1cc(-c2cccnc2F)c2ccnc(-c3ccn[nH]3)c2n1 | 8 | 175 | 44 | Ratio IC50 [3]: 50 |
| C[C@@H]1COCCN1c1cc(C2CCOCC2)c2ccnc(-c3ccn[nH]3)c2n1 |  | 292 |  |  |
| CC(C)Oc1cc(N2CCOCC2)nc2c(-c3cnc[nH]3)nccc12 | 3400 |  |  |  |
| CC(C)Oc1cc(N2CCOCC2)nc2c(-c3cccc(C(N)=O)c3)nccc12 | 17200 |  |  |  |
| C[C@@H]1COCCN1c1cc(C#Cc2cccnc2)c2ccnc(-c3ccn[nH]3)c2n1 | 22 | 405 | 227 | Ratio IC50 [3]: 8 |
| CC(C)Oc1cc(N2CCOCC2)nc2c(C(N)=O)nccc12 | 3300 |  |  |  |
| CCC1COCCN1c1cc(OC(C)C)c2ccnc(-c3ccn[nH]3)c2n1 (stereo not given) | 1860 |  |  |  |
| COc1cccc(-c2nccc3c(OC(C)C)cc(N4CCOCC4)nc23)n1 | 13200 |  |  |  |
| C[C@@H]1COCCN1c1cc(N(C)c2ccc(F)cc2)c2ccnc(-c3ccn[nH]3)c2n1 | 9 | 381 | 70 | Ratio IC50 [3]: 42 |
| CC(C)Oc1cc(N2CCOCC2)nc2cnccc12 | > 20000 |  |  |  |
| COC1(C)CN(c2cc(OC(C)C)c3ccnc(-c4ccn[nH]4)c3n2)C1 | > 20000 |  |  |  |
| CCS(=O)(CC)=Nc1cc(N2CCOC[C@H]2C)nc2c(-c3ccn[nH]3)nccc12 | 22 | 168 | 30 | Ratio IC50 [3]: 217 |
| CC(C)Oc1cc(N2CCOCC2)nc2c(-c3ccn[nH]3)cccc12 | 5050 |  |  |  |
